ARFGAP1 inh = inhibitors of rat ARFGAP1 GAP activity, primary screen, biochemical, fluorescence polarization, GDP tracer. ADP-ribosylation factor GTPase-activating protein 1 (Rattus norvegicus), Q62848. inhibition, % at 16.5 µM. Arfgap1-stimulated ARF1 GTP hydrolysis, GDP FP detection. 360,000 compounds, 0.26% hits;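 active = inhibition above a per-plate limit, mean inhibition of low control wells plus 3 SD, cut at about 25% in these data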
Target sequence (Q62848 1-136 limits assumed): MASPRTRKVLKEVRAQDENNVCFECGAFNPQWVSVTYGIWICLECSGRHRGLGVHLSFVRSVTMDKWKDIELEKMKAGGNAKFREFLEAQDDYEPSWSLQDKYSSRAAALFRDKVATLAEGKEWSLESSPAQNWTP
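Material – truncated rat Arfgap1 GAP domain · Buffer or medium – HEPES-based buffer, pH 7.5 · Reagent – human ARF1(Δ1-17)-GTP substrate · Dosing – 16.5 µM single point, 1.26% DMSO · Schedule – GTP hydrolysis reaction 2 h at 25 °C · Technique – GDP detection by fluorescence polarization · Benchmarks – No-Arfgap1 wells (100%) versus DMSO full-reaction wells (0%) · Repeats – single replicate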
H9c2 protect = cardioprotection against H2O2-induced cell death, primary screen, uHTS, H9c2 cells, ATPLite luminescence. 360,000 compounds, 0.63% hits. AID 588492, 2011. H9c2 cardiomyocytes, H2O2 injury protection, 2 h. protection from H2O2 cell death, % at 20 µM;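 active = compounds giving at least 50% protection of heart cells from peroxide-induced death in the single-dose screen, raw or plate-pattern-corrected value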
Neddyl block = inhibitors of cullin neddylation, primary screen, biochemical, TR-FRET, uHTS, NAE and Ubc12 | NEDD8-conjugating enzyme Ubc12 (Homo sapiens) + NEDD8-activating enzyme E1 regulatory … | inhibition, % at 25 µM | 360,000 compounds, 0.58% hits | AID 651699, 2012; in the data active = inhibition above about 36%
ASAP1 inh = inhibitors of human ASAP1 ArfGAP activity, primary screen, biochemical, fluorescence polarization; AID 624377, 2012; ASAP1-stimulated ARF1 GTP hydrolysis, GDP FP detection; inhibition, % at 16.5 µM; 360,000 compounds, 0.19% hits; Arf-GAP with SH3 domain, ANK repeat and PH domain-containing protein 1 (Homo sapiens), …; in the data active = inhibition above about 25%
Target sequence (Q9ULH1 325-724 limits assumed): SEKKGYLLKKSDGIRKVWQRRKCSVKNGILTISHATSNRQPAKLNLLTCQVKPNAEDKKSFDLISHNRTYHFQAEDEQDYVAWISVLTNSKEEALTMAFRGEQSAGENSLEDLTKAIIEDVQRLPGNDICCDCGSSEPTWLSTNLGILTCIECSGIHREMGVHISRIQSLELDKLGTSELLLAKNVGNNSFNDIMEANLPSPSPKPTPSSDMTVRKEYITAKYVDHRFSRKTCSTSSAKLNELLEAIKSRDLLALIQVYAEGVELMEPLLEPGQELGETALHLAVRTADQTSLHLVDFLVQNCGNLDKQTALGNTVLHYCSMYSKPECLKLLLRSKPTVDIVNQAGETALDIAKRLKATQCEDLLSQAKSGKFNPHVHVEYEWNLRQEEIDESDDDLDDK
Neddyl conf = blockade of NEDD8 conjugation to cullin – biochemical, TR-FRET, single concentration, confirmation; calls only at 25 µM; 1,800 compounds, 13% hits; TR-FRET cullin neddylation biochemical assay; shares compounds with Neddyl block; in the data active = inhibition above about 40%;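 note: neddylation substrate is the cullin 1 ring ligase complex with SKP2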
Large screens that a line does not name were inactive (follow-up assays come after a bar, where shown). Only some compounds are listed: those with a hit (about 1.6% of all), similar ones and a draw of the others.

Cc1cccnc1NCc1ccc(O)c2ncccc12	none
O=C(N/N=C/c1sc(N2CCOCC2)nc1-c1ccccc1)c1cccc(S(=O)(=O)N2CCCC2)c1	none (not shown: Neddyl block)
COC(=O)C1=C(C)N(Cc2cccc(C(F)(F)F)c2)C(=NCc2ccc(OC)cc2)NC1c1cccc(C(F)(F)F)c1 (stereo not drawn)	none (no result: H9c2 protect, Neddyl block)
Cc1ccc(Nc2nc(N)[nH]c(=O)c2N=O)cc1	H9c2 protect 52
CC(=O)Nc1cccc(NC(=O)CN2c3cccc4cccc(c34)S2(=O)=O)c1	Neddyl block 43 | Neddyl conf inactive
CC1CCCCN1c1ncnc2ccccc12 (stereo not drawn)	none
CC(C)CNC(=O)C1(C)CCCN1C(=O)c1c(Cl)cccc1Cl (stereo not drawn)	none
Cc1ccc2cc3cc(C(=O)NCCC(C)C)oc3nc2c1	none
Nc1sccc1C(=O)NCCN1CCOCC1	none (no result: H9c2 protect)
CCN(CC)C(=O)c1[nH]cnc1C(=O)NCC(=O)OCc1ccccc1	H9c2 protect 105
COc1ccc(Nc2nnc(-c3ccc4c(c3)OCO4)o2)cc1	none (no result: H9c2 protect, Neddyl block)
C[C@@H]1CN([C@@H](C)CO)C(=O)CCCn2cc(nn2)CO[C@H]1CN(C)C(=O)Nc1ccc2c(c1)OCCO2	none (no result: H9c2 protect, Neddyl block)
C[C@@H]1CN([C@@H](C)CO)C(=O)CCCn2cc(nn2)CO[C@H]1CN(C)S(C)(=O)=O	none (no result: H9c2 protect, Neddyl block)
Cc1ccc(-n2nc(C)c3c(C)cc(=O)[nH]c32)cc1	Neddyl block 44.2 | Neddyl conf inactive
COc1cccc2cc(-c3cn4cccc(C)c4n3)c(=O)oc12	Neddyl block 42 | Neddyl conf inactive
Cc1cc2c(c(N)n1)c(=O)oc1ccccc12	Neddyl block 40 | Neddyl conf inactive
O=C(NCc1ccco1)C(c1ccncc1)N(C(=O)Cc1cccs1)c1ccccc1 (stereo not drawn)	none
O=C1CCC/C(=N\NC(=O)c2ccc(CSc3cccc4cccnc34)cc2)C1	Neddyl block 45.9 | Neddyl conf inactive
O=C(c1cnn2c(C(F)F)cc(-c3ccccc3)nc12)N1CCc2ccccc2C1	Neddyl block 48.3 | Neddyl conf inactive
COc1ccnc(-n2cccc2C#N)c1C#N	none
CC(C)C[C@H]1COc2cc(N3CCCC3)ccc2S(=O)(=O)N1	none (no result: H9c2 protect, Neddyl block)
Cc1ccc(S(=O)(=O)c2c(N)n(/N=C/c3ccco3)c3nc4ccccc4nc23)cc1	none (not shown: Neddyl block)
Cc1cc(=O)n2[nH]c(-c3ccccc3)cc2n1	Neddyl block 44 | Neddyl conf inactive
Cc1ccccc1-c1cc2nc(NCCc3ccncc3)n(C)c(=O)c2s1	none
C=CCn1c(C(C)n2c(-c3cnccn3)nc3ccccc32)nc2ccccc21 (stereo not drawn)	none (no result: H9c2 protect)
COc1cccc(/C=C/C(=O)OCC(=O)NCc2ccco2)c1	Neddyl block 49 | Neddyl conf inactive
COCCNC(=O)c1cnn2c(C(F)F)cc(-c3ccccc3)nc12	Neddyl block 40.8 | Neddyl conf inactive
COC(=O)c1cccc(Nc2cc(C)n(-c3cccc(C(=O)OC)c3)c(=O)c2)c1	none (no result: H9c2 protect, Neddyl block)
Cc1cccc(NS(=O)(=O)c2ccc(C3CCCCC3)cc2)n1	Neddyl block 38.3 | Neddyl conf inactive
O=C(CNC(=O)c1ccccc1Br)N/N=C/c1ccccc1O	Neddyl block 40 | Neddyl conf inactive
CON(C)C(=O)C(C)(C)CC#CCN(CC#Cc1ccccc1)S(=O)(=O)c1ccc(C)cc1	none (no result: H9c2 protect, Neddyl block)
COCCNC(=S)N(CCCO)Cc1cc2cc3c(cc2[nH]c1=O)OCO3	none
CCOC(=O)C1CSCCS(=O)(=O)N1Cc1cccc(Cl)c1 (stereo not drawn)	none (no result: H9c2 protect, Neddyl block)
O=C(NNC(=O)c1ccc2ccccc2c1O)NC1CCCCC1	Neddyl block 41 | Neddyl conf inactive
O=C(CNC(=O)c1ccco1)N/N=C/c1cc(Br)ccc1O	Neddyl block 42 | Neddyl conf inactive
Cc1cc(C)cc(OCC(=O)Nc2cccc(-c3nc4ncccc4o3)c2)c1	H9c2 protect 102
Cc1cc(C)nc(-n2nc(C)c3c(C(=O)O)cc(-c4cccc(Br)c4)nc32)n1	Neddyl block 40.1 | Neddyl conf inactive
O=C(N/N=C/c1sc(N2CCOCC2)nc1-c1ccccc1)c1ccc(O)cc1	Neddyl block 58.8 | Neddyl conf active
C[C@H](NC(=O)c1nc[nH]c1C(=O)OCc1ccccc1)c1ccccc1	none
CCN(CC)c1ccc(/C=N/NC(=O)C(O)c2ccccc2)cc1 (stereo not drawn)	Neddyl block 54.7
CCCc1nc2c3ccccc3ccn2c1Cc1ccccc1	none
N#CC1=C(N)Oc2c(ccc3cccnc23)C1c1cccnc1 (stereo not drawn)	H9c2 protect 83, Neddyl block 48 | Neddyl conf inactive
Cc1cn(-c2cccnc2)c(C)c1CNC[C@H]1O[C@@H](n2cnc3c(N)ncnc32)[C@H](O)[C@@H]1O	Neddyl block 75 | Neddyl conf inactive
COCc1cc(N2CCNC[C@H]2C)ccc1N1CCN(Cc2ccccc2)[C@@H](C)C1	none (no result: H9c2 protect, Neddyl block)
O=C(NCc1ccccc1)c1nc(-c2c(F)cccc2F)oc1-c1ccccc1	Neddyl block 44 (not shown: H9c2 protect)
C[C@H](CO)N1C[C@H](C)[C@@H](CN(C)Cc2ccccc2)Oc2c(NS(=O)(=O)c3ccc(F)cc3)cccc2C1=O	none
CCc1ccc(S(=O)(=O)Nc2c(NC3CCCCC3)c3ccccc3oc2=O)cc1	Neddyl block 43.1 (no result: ARFGAP1 inh, ASAP1 inh) | Neddyl conf active
CCc1nc2ccc(C(=O)NCCCN3CCN(c4ccc(F)cc4)CC3)cc2nc1CC	none
NC(=O)c1c(N)[nH]c(C(=O)c2ccccc2)c1-c1ccc2c(c1)OCO2	none (no result: H9c2 protect, Neddyl block)
COC(=O)c1cc(=O)nc2sc(-c3cccs3)nn12	Neddyl block 49 | Neddyl conf inactive
C[C@H](CO)N1C[C@H](C)[C@@H](CN(C)S(C)(=O)=O)OCc2cn(nn2)CCCC1=O	none (no result: H9c2 protect, Neddyl block)
O=C(CNC(=O)c1ccccc1)N/N=C/c1cc(Br)ccc1O	H9c2 protect 59
CCCCOc1ccc(C(=O)NC2CCCCN(CCC)C2=O)cc1 (stereo not drawn)	none (no result: H9c2 protect, Neddyl block)
Cc1cc(C)cc(N(CC(=O)NC2CCCC2)C(=O)C2(C)CC(=O)N=C3C=CC=CN32)c1 (stereo not drawn)	Neddyl block 52 | Neddyl conf active
Cc1ccc2c3c([nH]c2c1)C(=O)CC(C)(C)S3	Neddyl block 46.0 | Neddyl conf inactive
CCOc1ccc2[nH]c(=O)c(CN(CCCN3CCOCC3)Cc3nnnn3Cc3ccc(OC)cc3)cc2c1	Neddyl block 39 | Neddyl conf inactive

High-throughput results from PubChem.
